697 NFkB inh = lowers PMA/ionomycin-induced NF-kB signal in 697 B cells. 697 B-cell NF-kB luciferase reporter, 16 h. inhibition, % at 4 µM. 0.33% of 330,000 active; in the data active means inhibition above about 35%
NR2E3 ag-1 = NR2E3 (human) agonism; Q9Y5X4; GST-NR2E3/biotin-RetCOR TR-FRET, 1536-well; inhibition of corepressor binding, % at 4.78 µM; 0.12% of 320,000 active;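 active means percent inhibition above the cutoff of mean plus 3 SD of all tested compounds, set per screening campaign, cut at about 20% in these data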
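System: GST-NR2E3 and biotin-RetCOR proteins; probe or stimulus: 7 nM biotin-RetCOR; doses: compound at 4.8 µM, single dose; schedule: Compound–protein incubation for 5 h at 4 °C; detection: time-resolved FRET; read-out: percent inhibition; controls: biotin wells as high control, 0.6% DMSO wells as low control; format: 1536-well plates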
NR2E3 ag-2 = activates human NR2E3 receptor. CHO-S Gal4-NCOR/VP16-NR2E3 two-hybrid, luciferase. inhibition of corepressor binding, % at 3.98 µM. 0.35% of 360,000 active;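 active means inhibition above the mean of all tested compounds plus 3 SD, cut at about 70% in these data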;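 further: higher means lower luciferase signal from less NR2E3 corepressor binding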
GalR3 antag = blocks the human galanin receptor 3; O60755; HEK293 GalR3-CNG cAMP membrane potential fluorescence; galR3 body fused to GalR1 C-terminus; inhibition, % at 3 µM; 0.44% of 360,000 active; AID 651719;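 active means inhibition above the screen-wide average plus 3 SD, cut at about 13% in these data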;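 further: forskolin and galanin both at EC90 stimulate the cells; cAMP rise reported by CNG channel membrane potential dye signal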
Target sequence (O60755 1-299 limits assumed): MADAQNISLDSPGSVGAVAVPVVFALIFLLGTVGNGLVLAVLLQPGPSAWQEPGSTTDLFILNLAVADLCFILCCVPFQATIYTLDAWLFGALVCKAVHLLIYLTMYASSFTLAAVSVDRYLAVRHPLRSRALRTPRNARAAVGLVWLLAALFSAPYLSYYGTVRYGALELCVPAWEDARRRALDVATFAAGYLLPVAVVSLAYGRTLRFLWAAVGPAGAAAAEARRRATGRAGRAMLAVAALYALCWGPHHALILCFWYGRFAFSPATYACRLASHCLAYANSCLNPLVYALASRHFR
Jurkat NFkB inh = inhibitors of the PMA/ionomycin-induced NF-kB reporter in Jurkat cells; inhibition, % at 4 µM; 0.53% of 330,000 active; PMA/ionomycin-induced NF-kB luciferase reporter, luminescence; AID 435003; in the data active means inhibition above about 50%
Gli-Sufu block = Gli-Sufu pathway antagonism | Sufu-KO-LIGHT fibroblasts, Gli luciferase reporter luminescence | inhibition, % at 5 µM | 0.74% of 340,000 active;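 active means inhibition above about 55%, limit read from the data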
GalR3 conf = GalR3 (human) antagonism, confirmation. AID 652245. 59% of 1,600 active. HEK293 GalR3 CNG cAMP biosensor, membrane potential fluorescence; galR3 fused to GalR1 carboxy tail; challenged with forskolin and galanin at EC90. shares compounds with GalR3 antag. inhibition, % at 3 µM;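 active means inhibition above the primary screen's cutoff, the mean inhibition of all screened compounds plus 3 SD, cut at about 13% in these data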
HEK-CNG parental = acts as nonspecific agonist in parental HEK-CNG cells. shares compounds with GalR3 antag. 10% of 1,600 active. HEK293-CNG parental cells, cAMP membrane potential fluorescence; normalised: DMSO wells 0%, forskolin wells 100%. AID 652268. activation, % at 3 µM; in the data active means activation above about 1.3%
A number is an active result. Hits are enriched below; roughly 1.8% of the tested compounds scored in any of these assays.

For Cc1cc(NC(=O)C2CC(c3cccc(Br)c3)=NO2)no1 (stereo not drawn) the results were 697 NFkB inh inactive, NR2E3 ag-1 inactive, NR2E3 ag-2 inactive, GalR3 antag inactive, Jurkat NFkB inh inactive and Gli-Sufu block inactive.
For Nc1c(Cl)cc(-c2csc(NC(CO)c3nc4ccccc4n3CCOCCO)n2)cc1Cl (stereo not drawn) the results were 697 NFkB inh inactive, NR2E3 ag-1 inactive, NR2E3 ag-2 inactive, GalR3 antag 64, Jurkat NFkB inh inactive, Gli-Sufu block inactive, GalR3 conf inactive and HEK-CNG parental inactive.
COc1ccc(-c2nc(C#N)c(NCc3ccc(F)cc3)o2)cc1OC was read as 697 NFkB inh inactive, NR2E3 ag-1 inactive, NR2E3 ag-2 inactive, GalR3 antag 13, Jurkat NFkB inh inactive, Gli-Sufu block inactive, GalR3 conf 25 and HEK-CNG parental inactive.
Screening CCCCCCCCCCOC(=O)Cn1c(COc2cccc(C)c2)[n+](C)c2ccccc21 returned 697 NFkB inh inactive, NR2E3 ag-1 inactive, NR2E3 ag-2 inactive, GalR3 antag inactive and Jurkat NFkB inh inactive.
Screening COc1cc(/C=C2\SC(c3ccc(C)cc3)=NC2=O)ccc1O returned 697 NFkB inh inactive, NR2E3 ag-1 inactive, NR2E3 ag-2 inactive, GalR3 antag 17, Jurkat NFkB inh inactive, Gli-Sufu block inactive, GalR3 conf inactive and HEK-CNG parental inactive.
`O=C(NCc1ccco1)c1ccccc1NS(=O)(=O)c1ccc(Cl)s1` gave 697 NFkB inh inactive, NR2E3 ag-1 inactive, NR2E3 ag-2 inactive, GalR3 antag inactive, Jurkat NFkB inh inactive and Gli-Sufu block inactive.
For Cc1ccc(NC(=O)CN(C)C(=O)CCCN2C(=O)c3ccccc3C2=O)cc1 the results were 697 NFkB inh inactive, NR2E3 ag-1 inactive, NR2E3 ag-2 inactive, GalR3 antag 14, Jurkat NFkB inh inactive, Gli-Sufu block inactive, GalR3 conf inactive and HEK-CNG parental inactive.
Screening Cc1ccccc1-c1nnn(CC(=O)Nc2ccc3c(c2)OCCO3)n1 returned 697 NFkB inh inactive, NR2E3 ag-1 inactive, NR2E3 ag-2 inactive, GalR3 antag 16, Jurkat NFkB inh inactive, Gli-Sufu block inactive, GalR3 conf 19 and HEK-CNG parental inactive.
`COc1ccc(Cl)cc1CN1CCOCC1` gave 697 NFkB inh inactive, NR2E3 ag-1 inactive, NR2E3 ag-2 inactive, GalR3 antag 13, Jurkat NFkB inh inactive, Gli-Sufu block inactive, GalR3 conf inactive and HEK-CNG parental inactive.
`COc1c2ccoc2nc2c(OC)c(OC[C@@H](O)C(C)(C)O)ccc12` gave 697 NFkB inh inactive, NR2E3 ag-1 inactive, NR2E3 ag-2 inactive, GalR3 antag inactive, Jurkat NFkB inh inactive and Gli-Sufu block inactive.
Screening NS(=O)(=O)c1ccc(NC(=S)N2CCN(c3ccc(Cl)c(Cl)c3)CC2)cc1 returned 697 NFkB inh inactive, NR2E3 ag-1 inactive, NR2E3 ag-2 inactive, GalR3 antag 21, Jurkat NFkB inh inactive, Gli-Sufu block 59, GalR3 conf 37 and HEK-CNG parental inactive.
`OC(c1ccccc1)(c1ccccc1)C1CCN(CCCOc2ccccn2)CC1` gave GalR3 antag inactive.
Screening C[C@@H]1ON(C)[C@H]2C[C@H]3c4cc(-c5cc6ccccc6o5)ccc4CCN3C[C@@H]12 returned GalR3 antag inactive.
`Cc1nc2sc(C(=O)c3ccccc3)c(N)c2c(C)c1C` gave 697 NFkB inh inactive, NR2E3 ag-1 inactive, NR2E3 ag-2 inactive, GalR3 antag 13, Jurkat NFkB inh inactive, Gli-Sufu block inactive, GalR3 conf inactive and HEK-CNG parental inactive.
